# Experimental data from PMC11549336 (Communications Biology, 2024).
# Molecular target: recombinant Plk1 PBD (Plk1 367-603aa) (Homo sapiens, UniProt P53350)
# Assay: Peptide binding assay by isothermal titration calorimetry
# Conditions: ITC; listed as pT600/pT608 peptide
# In short: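 Protein and peptides were dialysed against 50 mM NaP, 150 mM NaCl, 0.5 mM TCEP, pH 7.5, with concentrations set by A280. ITC at 25 °C, 750 rpm stirring. […] Buffer-only controls subtracted; data fitted to a single-site model.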
# recombinant Plk1 PBD (Plk1 367-603aa), sequence (P53350 367-603): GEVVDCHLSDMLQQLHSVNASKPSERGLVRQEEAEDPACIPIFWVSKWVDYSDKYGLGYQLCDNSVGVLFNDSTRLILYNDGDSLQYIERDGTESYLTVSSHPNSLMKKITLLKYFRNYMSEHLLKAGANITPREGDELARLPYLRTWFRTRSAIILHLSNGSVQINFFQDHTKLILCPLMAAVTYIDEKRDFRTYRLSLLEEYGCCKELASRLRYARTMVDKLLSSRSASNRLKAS
substance,measurement,value
FRNVpTICPNPEDpTCDFARA [BubR1^596-614 (FRNVpTICPNPEDpTCDFARA)],"binding of peptide to recombinant Plk1 PBD, in words",could not detect any interaction
